{"source": "paper PMC8359148", "about": "(ACS Omega, 2021)", "key": {"[1]": {"tested_on": "HepG2 (liver hepatocellular carcinoma) cells", "test": "HepG2", "type": "cell-based, human", "outline": "(§1)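 Dose–response EC50 values, each from three or more independent experiments. Dd2 and 3D7 runs use chloroquine as comparator. The selectivity index is calculated as HepG2 EC50 divided by Dd2 EC50.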"}, "[2]": {"tested_on": "wild-type P. falciparum 3D7 cells", "test": "dose–response assay against 3D7 cells", "type": "cell-based", "conditions": "Plasmodium falciparum, 3D7, read-out: EC50 3D7", "outline": "as §1"}, "[3]": {"tested_on": "chloroquine-resistant P. falciparum Dd2 parasites", "test": "SYBR Green I dose–response assay against Dd2 parasites", "type": "cell-based", "conditions": "Plasmodium falciparum, DD2, read-out: EC50 Dd2, chloroquine-resistant P. falciparum Dd2, three or more independent experiments", "outline": "as §1"}, "[4]": {"tested_on": "tightly synchronized P. falciparum Dd2 cells", "test": "developmental stage-specific action", "type": "cell-based, Plasmodium falciparum", "outline": "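Tightly synchronized Dd2 cultures are treated with 1.25 μM test compound at 6, 18, 30 or 42 HPI, with 0.1% DMSO-treated infected RBCs as negative control and DHA and atovaquone as positive controls. Every 12 h, Giemsa-stained smears are read. Flow cytometry samples are fixed in 4% paraformaldehyde/0.0075% glutaraldehyde, permeabilized with 0.25% Triton X-100, RNase-treated (50 μg/mL) and YOYO-1 stained; parasitemia is taken by flow cytometry.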"}, "solubility": {"test": "solubility", "type": "physicochemical", "outline": "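DMSO solubility is tested up to 100 mM, the highest concentration tested. For aqueous solubility, PBS is slowly titrated into 10 mM DMSO stock to give 100 μM, the highest concentration tested. Clarity is checked visually against a PBS standard at room temperature over 24 h.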"}, "chemical stability": {"test": "chemical stability", "type": "physicochemical"}, "[5]": {"tested_on": "P. falciparum Dd2 cultures", "test": "kinetic kill experiments", "type": "cell-based, Plasmodium falciparum", "outline": "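Asynchronous Dd2 cultures are exposed to test compound for 6, 12, 24 or 48 h at 0.15% DMSO, then washed three times in RPMI and resuspended in culture medium. Parasite growth is monitored daily for 96 h. DHA (50 nM) and atovaquone (6.6 nM) serve as controls.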"}}, "note": "Entries after “also recorded” stand apart in the source; their conditions may differ.", "data": [{"compound": "CC[C@@]12C=C(C(=O)OC)n3c(c(c4ccccc43)CCN(C(=O)c3ccccn3)CCC1)[C@@H]2c1ccc(O)cc1", "note": "[Compound 30, methyl (11S,19S)-11-ethyl-19-(4-hydroxyphenyl)-15-(pyridine-2-carbonyl)-8,15-diazatetracyclo[9.6.2.0^2,7.0^8,18]nonadeca-1(18),2(7),3,5,9-pentaene-9-carboxylate]", "values": [{"measurement": "selectivity index (SI)", "setting": "[1]; HepG2 EC50/EC50 Dd2 cells", "result": ">100"}, {"measurement": "EC50", "setting": "[1]; Homo sapiens, HepG2, read-out: EC50 HepG2", "result": "> 25", "unit": "µM"}, {"measurement": "EC50", "setting": "[2]", "result": "1190 ± 250", "unit": "nM"}, {"measurement": "EC50", "setting": "[3]", "result": "250 ± 4", "unit": "nM"}, {"measurement": "parasitemia (flow cytometry)", "setting": "[4]; Dd2 cells treated at 6, 18 and 30 HPI, 5 x EC50", "result": "remarkable decrease in parasitemia"}, {"measurement": "effect on maturation when treated at 42 HPI", "setting": "[4]; Dd2 cells treated at 42 HPI, 5 x EC50", "result": "did not inhibit maturation"}, {"measurement": "stage-specific activity", "setting": "[4]; synchronized Dd2, 5 x EC50 (1.25 μM), treated at 6, 18, 30 and 42 HPI", "result": "prevents exit on the parasite from the schizont stage; also recorded: arrested at the late schizont stage; also recorded: do not advance beyond the late schizont stage; also recorded: act specifically on the trophozoite/schizont stage"}, {"measurement": "solubility at 24 h", "setting": "solubility; PBS buffer, aqueous buffer, kinetic from dmso stock", "result": "≥ 100", "unit": "µM"}, {"measurement": "solubility", "setting": "solubility; biological grade DMSO, organic solvent or mixture", "result": "≥ 100", "unit": "mM"}, {"measurement": "chemical stability in acidified PBS", "setting": "chemical stability; 100 μM, PBS pH 2.0 (1.95), 24 h room temperature then 24 h 37 °C, TLC and NMR", "result": "no compound breakdown; also recorded: no degradation"}, {"measurement": "chemical stability in PBS pH 7.4", "setting": "chemical stability; 100 μM, PBS pH 7.4, 24 h room temperature then 24 h 37 °C, TLC and NMR", "result": "no compound breakdown; also recorded: no degradation"}, {"measurement": "chemical stability during NMR experiments", "setting": "chemical stability; 100 °C for multiple hours", "result": "without showing compound breakdown"}, {"measurement": "effect after 24 h treatment", "setting": "[5]; 5× EC50, 24 h treatment, based on the 96 h time point", "result": "reduces parasitemia"}, {"measurement": "effect after 48 h treatment", "setting": "[5]; 5× EC50, 48 h treatment", "result": "more dramatic parasitocidal effect"}, {"measurement": "kill rate", "setting": "[5]; Dd2 cultures, 5 × EC50, treatment time required to kill", "result": ">24", "unit": "h"}]}]}
